Experimental data taken from ChEMBL document CHEMBL3600315, “Molecular modeling based approach, synthesis, and cytotoxic activity of novel benzoin derivatives targeting phosphoinostide 3-kinase (PI3Kα)” (Bioorg Med Chem Lett, 2015).
Activity calls are given as the source filed them. No cut-off for these calls is given here.

System: HCT-116
Test: Induction of apoptosis in human HCT116 cells assessed as increase in caspase-3 activity at 700 uM after 24 hrs by DEVD-pNA substrate-based colorimetric assay relative to control
Assay type: functional, cell-based
Procedure, shortened: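 HCT116 cells were incubated with each compound for 24 or 48 h. Caspase-3 enzyme activity was measured relative to untreated control cells. Values are means of two independent experiments, with P < 0.05 taken as significant.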

| SMILES | Activity |
| --- | --- |
| COc1ccc(C(=O)C(O)c2ccc(OC)cc2)cc1 (stereo unspecified) | Active |
| O=C(OC(C(=O)c1ccccc1)c1ccccc1)c1cccc(F)c1 (stereo unspecified) | Active |
| O=C(OC(C(=O)c1ccccc1)c1ccccc1)c1ccccc1F (stereo unspecified) | Active |
| O=C(OC(C(=O)c1ccccc1)c1ccccc1)c1ccc(F)cc1 (stereo unspecified) | Active |
| O=C(OC(C(=O)c1ccccc1)c1ccccc1)c1ccc(Cl)cc1 (stereo unspecified) | Active |
| O=C(OC(C(=O)c1ccccc1)c1ccccc1)c1ccc([N+](=O)[O-])cc1 (stereo unspecified) | Active |
